Measured values as given in ChEMBL document CHEMBL4689842, “EUbOPEN Chemogenomics Library wave 1” (2021).

Tested on: U2OS
Assay: Multiplex assay against U2OS
Type: toxicity, cell-based
Details: human
Procedure, shortened: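 Tubulin, mitochondrial-mass and membrane-permeability phenotypes are per cents of healthy-nucleus cells. Cells were gated by CellPathfinder machine learning into Hoechst high-intensity objects or normal cells, normal cells into healthy, pyknosed or fragmented nuclei, and pyknosed cells into mitotic or apoptotic. Before that, live cells stained at seeding with Hoechst33342, BioTracker Green Microtubule Cytoskeleton Dye, MitoTracker Red and Annexin V Alexa Fluor 680 were imaged on a CQ1 microscope at 37°C and 5% CO2 after compound addition.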

[1] = 12 h, 1 µM, compound concentration 1 uM, replicate 1
[2] = 12 h, 1 µM, compound concentration 1 uM, replicate 2
[3] = 12 h, 10 µM, compound concentration 10 uM, replicate 1
[4] = 12 h, 10 µM, compound concentration 10 uM, replicate 2
[5] = 24 h, 1 µM, compound concentration 1 uM, replicate 1
[6] = 24 h, 1 µM, compound concentration 1 uM, replicate 2
[7] = 24 h, 10 µM, compound concentration 10 uM, replicate 1
[8] = 24 h, 10 µM, compound concentration 10 uM, replicate 2
[9] = 48 h, 1 µM, compound concentration 1 uM, replicate 1
[10] = 48 h, 1 µM, compound concentration 1 uM, replicate 2
[11] = 48 h, 10 µM, compound concentration 10 uM, replicate 1
[12] = 48 h, 10 µM, compound concentration 10 uM, replicate 2

Cn1cc(-c2[nH]c3cc(NC(=O)[C@H](N)C4CCCCC4)cc4c3c2C=NNC4=O)cn1
Population Apoptotic (%) [1]: 44% | Population Fragmented Nuclei (%) [1]: 11% | Population Healthy Nuclei (%) [1]: 76% | Population Hoechst High Intensity Objects (%) [1]: 3% | Population Membrane Permeable-Phenotype (%) [1]: 6% | Population Mitochondria Different-Phenotype (%) [1]: 4% | Population Mitotic Cells (%) [1]: 55% | Population Normal (%) [1]: 96% | Population Pyknosed Nuclei (%) [1]: 11% | Population Tubulin-Different-Phenotype (%) [1]: 16% | Total Cell Count [1]: 123 | Population Apoptotic (%) [2]: 33% | Population Fragmented Nuclei (%) [2]: 13% | Population Healthy Nuclei (%) [2]: 72% | Population Membrane Permeable-Phenotype (%) [2]: 4% | Population Mitochondria Different-Phenotype (%) [2]: 7% | Population Mitotic Cells (%) [2]: 66% | Population Pyknosed Nuclei (%) [2]: 13% | Population Tubulin-Different-Phenotype (%) [2]: 12% | Total Cell Count [2]: 51 | Population Apoptotic (%) [3]: 47% | Population Fragmented Nuclei (%) [3]: 14% | Population Healthy Nuclei (%) [3]: 60% | Population Hoechst High Intensity Objects (%) [3]: 6% | Population Membrane Permeable-Phenotype (%) [3]: 7% | Population Mitochondria Different-Phenotype (%) [3]: 34% | Population Mitotic Cells (%) [3]: 52% | Population Normal (%) [3]: 93% | Population Pyknosed Nuclei (%) [3]: 25% | Population Tubulin-Different-Phenotype (%) [3]: 28% | Total Cell Count [3]: 247 | Population Apoptotic (%) [4]: 69% | Population Fragmented Nuclei (%) [4]: 37% | Population Healthy Nuclei (%) [4]: 42% | Population Hoechst High Intensity Objects (%) [4]: 9% | Population Membrane Permeable-Phenotype (%) [4]: 21% | Population Mitochondria Different-Phenotype (%) [4]: 53% | Population Mitotic Cells (%) [4]: 30% | Population Normal (%) [4]: 90% | Population Pyknosed Nuclei (%) [4]: 19% | Population Tubulin-Different-Phenotype (%) [4]: 57% | Total Cell Count [4]: 91 | Population Apoptotic (%) [5]: 46% | Population Fragmented Nuclei (%) [5]: 9% | Population Healthy Nuclei (%) [5]: 80% | Population Membrane Permeable-Phenotype (%) [5]: 5% | Population Mitochondria Different-Phenotype (%) [5]: 3% | Population Mitotic Cells (%) [5]: 53% | Population Pyknosed Nuclei (%) [5]: 9% | Population Tubulin-Different-Phenotype (%) [5]: 14% | Total Cell Count [5]: 121 | Population Apoptotic (%) [6]: 43% | Population Fragmented Nuclei (%) [6]: 13% | Population Healthy Nuclei (%) [6]: 70% | Population Hoechst High Intensity Objects (%) [6]: 3% | Population Membrane Permeable-Phenotype (%) [6]: 9% | Population Mitochondria Different-Phenotype (%) [6]: 6% | Population Mitotic Cells (%) [6]: 56% | Population Normal (%) [6]: 96% | Population Pyknosed Nuclei (%) [6]: 15% | Population Tubulin-Different-Phenotype (%) [6]: 15% | Total Cell Count [6]: 52 | Population Apoptotic (%) [7]: 67% | Population Fragmented Nuclei (%) [7]: 17% | Population Healthy Nuclei (%) [7]: 43% | Population Hoechst High Intensity Objects (%) [7]: 8% | Population Membrane Permeable-Phenotype (%) [7]: 10% | Population Mitochondria Different-Phenotype (%) [7]: 16% | Population Mitotic Cells (%) [7]: 32% | Population Normal (%) [7]: 91% | Population Pyknosed Nuclei (%) [7]: 39% | Population Tubulin-Different-Phenotype (%) [7]: 19% | Total Cell Count [7]: 293 | Population Apoptotic (%) [8]: 86% | Population Fragmented Nuclei (%) [8]: 34% | Population Healthy Nuclei (%) [8]: 29% | Population Hoechst High Intensity Objects (%) [8]: 16% | Population Membrane Permeable-Phenotype (%) [8]: 44% | Population Mitochondria Different-Phenotype (%) [8]: 61% | Population Mitotic Cells (%) [8]: 13% | Population Normal (%) [8]: 83% | Population Pyknosed Nuclei (%) [8]: 36% | Population Tubulin-Different-Phenotype (%) [8]: 55% | Total Cell Count [8]: 106 | Population Apoptotic (%) [9]: 45% | Population Fragmented Nuclei (%) [9]: 7% | Population Healthy Nuclei (%) [9]: 81% | Population Hoechst High Intensity Objects (%) [9]: 3% | Population Membrane Permeable-Phenotype (%) [9]: 2% | Population Mitochondria Different-Phenotype (%) [9]: 3% | Population Mitotic Cells (%) [9]: 54% | Population Normal (%) [9]: 96% | Population Pyknosed Nuclei (%) [9]: 10% | Population Tubulin-Different-Phenotype (%) [9]: 17% | Total Cell Count [9]: 124 | Population Apoptotic (%) [10]: 42% | Population Fragmented Nuclei (%) [10]: 15% | Population Healthy Nuclei (%) [10]: 55% | Population Hoechst High Intensity Objects (%) [10]: 5% | Population Membrane Permeable-Phenotype (%) [10]: 16% | Population Mitochondria Different-Phenotype (%) [10]: 18% | Population Mitotic Cells (%) [10]: 57% | Population Normal (%) [10]: 94% | Population Pyknosed Nuclei (%) [10]: 28% | Population Tubulin-Different-Phenotype (%) [10]: 24% | Total Cell Count [10]: 56 | Population Apoptotic (%) [11]: 83% | Population Fragmented Nuclei (%) [11]: 20% | Population Healthy Nuclei (%) [11]: 31% | Population Hoechst High Intensity Objects (%) [11]: 13% | Population Membrane Permeable-Phenotype (%) [11]: 13% | Population Mitochondria Different-Phenotype (%) [11]: 20% | Population Mitotic Cells (%) [11]: 16% | Population Normal (%) [11]: 86% | Population Pyknosed Nuclei (%) [11]: 48% | Population Tubulin-Different-Phenotype (%) [11]: 21% | Total Cell Count [11]: 395 | Population Apoptotic (%) [12]: 100% | Population Fragmented Nuclei (%) [12]: 40% | Population Hoechst High Intensity Objects (%) [12]: 20% | Population Membrane Permeable-Phenotype (%) [12]: 66% | Population Mitochondria Different-Phenotype (%) [12]: 61% | Population Mitotic Cells (%) [12]: 0% | Population Normal (%) [12]: 79% | Population Pyknosed Nuclei (%) [12]: 28% | Population Tubulin-Different-Phenotype (%) [12]: 77% | Total Cell Count [12]: 103
